Results taken from ChEMBL document CHEMBL5032499, “A Druglike Small Molecule that Targets r(CCUG) Repeats in Myotonic Dystrophy Type 2 Facilitates Degradation by RNA Quality Control Pathways” (J Med Chem, 2021).
Activity calls are given as the source filed them. No cut-off for these calls is given here.

How the values were obtained:
[1] = Binding affinity to r(CCUG)12 (unknown origin) assessed as apparent dissociation constant incubated for 30 mins by microscale thermophoresis; parameters: species or system Homo sapiens; conditions: read-out: Kd(app)
Summary of the method: (§1)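 Microscale thermophoresis with Cy5-labeled RNA (5 nM) folded in 8 mM Na2HPO4 pH 7.0, 185 mM NaCl, 1 mM EDTA at 60 °C for 5 min, then slowly cooled. The RNA was added to 1:1 serial compound dilutions in the same buffer, giving 0.05% Tween-20 final, and held 30 min at room temperature. Kd was fit to a quadratic binding equation; values are the mean of two independent experiments.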

Homo sapiens [2] = species on record: Homo sapiens; assay: Inhibition of r(CCUG)12-MBNL1 complex formation (unknown origin) assessed as rescue of IR exon 11 splicing defect at 5 uM by RT-PCR analysis; parameters: scale not given: the % may be the effect or the level left
Summary of the method: (§2)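 DM2 patient fibroblasts were treated at ~40% confluency for 48 h. About 1 μg of total RNA was reverse transcribed, and IR exon 11 was PCR-amplified for 35 cycles (95 °C/58 °C/72 °C). Products were resolved on 2% agarose stained with ethidium bromide and quantified by densitometry. Percent rescue was calculated as (DM2 untreated − treated exclusion)/(DM2 untreated − WT exclusion) × 100.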

Fibroblast [3] = assay: Effect on MAP4K4 exon 22a splicing in DM2-patient derived fibroblast; format: tissue-based; conditions: Homo sapiens
Fibroblast [4] = assay: Effect on IR exon 11 exclusion in wild type human fibroblast at 0.2 to 5 uM by RT-qPCR analysis; format: functional, tissue-based; conditions: dose 0.2-5 µM
[5] = Binding affinity to Base-paired RNA (unknown origin) assessed as dissociation constant incubated for 30 mins by microscale thermophoresis; parameters: species or system Homo sapiens; summary of the method: as §1
Fibroblast [6] = assay: Cytotoxicity against DM2 patient derived fibroblast assessed as cell viability at 5 uM incubated for 48 hrs by Cell Titre-Glo assay; format: cell-based; conditions: human
Summary of the method: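 DM2 patient-derived fibroblasts were grown in high-glucose DMEM with 20% FBS at 37 °C, 5% CO2. After 48 h of compound treatment, viability was read as CellTiter-Glo luminescence after 10 min at room temperature (n = 6 replicates, one independent experiment).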

Fibroblast [7] = assay: Effect on CNBP mature mRNA level in DM2 patient derived fibroblast at 0.2 to 5 uM by RT-qPCR analysis; format: functional, tissue-based; conditions: Homo sapiens, dose 0.2-5 µM
Summary of the method: (§3)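 DM2 patient fibroblasts (DMEM, 20% FBS) were treated at 40% confluency for 48 h. Total RNA was then extracted and transcript levels were measured by RT-qPCR, normalized to GAPDH (n = 6 replicates per concentration, 2 independent experiments).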

[8] = Induction of disruption of r(CCUG)12-MBNL1 complex (unknown origin) incubated for 15 mins by TR-FRET assay; parameters: species or system Homo sapiens
Summary of the method: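 Biotinylated r(CCUG)12 was folded at 60 °C for 5 min in 20 mM HEPES pH 7.5, 110 mM KCl, 10 mM NaCl. It was then brought to assay buffer (plus 2 mM MgCl2, 2 mM CaCl2, 5 mM DTT, 0.1% BSA, 0.5% Tween-20) and preincubated 15 min with MBNL1-His6 (final 80 nM RNA, 60 nM protein). Compound was added for 15 min, then streptavidin-XL665 (40 nM) and anti-His6-Tb (0.44 ng/μL) for 30 min at room temperature. TR-FRET 545/665 ratios were read; IC50 was taken from dose-response fits.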

Fibroblast [9] = assay: Reduction in CNBP intron 1 level in DM2 patient derived fibroblast at 1 uM by RT-qPCR analysis; format: functional, tissue-based; conditions: Homo sapiens; summary of the method: as §3
Fibroblast [10] = assay: Inhibition of r(CCUG)12-MBNL1 complex formation in DM2-patient derived fibroblast assessed as reduction in complex in nuclear foci per cell at 5 uM by immunofluorescence imaging analysis; format: tissue-based; conditions: Homo sapiens
Fibroblast [11] = assay: Effect on CNBP mature mRNA level in wild type human fibroblast at 0.2 to 5 uM by RT-qPCR analysis; format: functional, tissue-based; conditions: dose 0.2-5 µM
Summary of the method: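 Wild-type GM07492 fibroblasts were grown in MEM with 10% FBS. They were treated at 40% confluency for 48 h, and total RNA was extracted. Transcript level was measured by RT-qPCR normalized to GAPDH (n = 6 per concentration, 2 independent experiments).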

Homo sapiens [12] = species on record: Homo sapiens; assay: Inhibition of r(CCUG)12-MBNL1 complex formation (unknown origin) assessed as rescue of IR exon 11 splicing defect at 1 uM by RT-PCR analysis; parameters: scale not given: the % may be the effect or the level left; summary of the method: as §2
Fibroblast [13] = assay: Reduction in CNBP intron 1 level in DM2 patient derived fibroblast at 5 uM by RT-qPCR analysis; format: functional, tissue-based; conditions: Homo sapiens; summary of the method: as §3

Question: For `Cc1ccc2nc(Nc3ccc4nc(C)sc4c3)nc(NCCCO)c2c1`, which Kd [1] is on record?
Answer: Its Kd is 192 nM.

Question: What about the Activity (Homo sapiens [2]) of the same compound?
Answer: Its Activity is 30%.

Question: What about the Activity (Fibroblast [3]) of the same compound?
Answer: Its Activity is “inactive”.

Question: What about the Activity (Fibroblast [4]) of the same compound?
Answer: The Activity was “inactive”.

Question: And the Kd [5]?
Answer: The Kd was > 20000 nM.

Question: And the Activity (Fibroblast [6])?
Answer: The Activity was “Non-Toxic”.

Question: And the Activity (Fibroblast [7])?
Answer: The Activity was “inactive”.

Question: What about the IC50 [8] of the same compound?
Answer: The IC50 was 2000 nM.

Question: And the Activity (Fibroblast [9])?
Answer: Its Activity is “Active”.

Question: And the inhibition (Fibroblast [10])?
Answer: Its inhibition is 30%.

Question: What about the Activity (Fibroblast [11]) of the same compound?
Answer: The Activity was “inactive”.

Question: What about the Activity (Homo sapiens [12]) of the same compound?
Answer: Its Activity is 33%.

Question: And the Activity (Fibroblast [13])?
Answer: The Activity was “Active”.
